The target of this assay is EcCATI (type I chloramphenicol acetyltransferase) (Escherichia coli, UniProt P62577). The experiment in a line: Direct ESI-MS. The assay is classed as binding. To be noted: for Cooperativity factor α: second ligand of the same type binding to EcCATI:1Ligand; for Cooperativity factor β: third ligand of the same type binding to EcCATI:2Ligands. The essentials: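 Recombinant E. coli type I CAT (Rosetta2 BL21 DE3; heat step, anion-exchange, gel filtration) desalted into 200 mM ammonium acetate pH ~7.0 and mixed with ligand freshly prepared in the same buffer. Trimer at ~10 μM final, with the protein:ligand ratio varied by ligand. Nano-ESI on a Q-TWIMS-TOF under native-preserving settings. Bound/free abundance ratios were fitted to a stepwise three-site model giving intrinsic Kd, α and β. Values are mean ± SD.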
EcCATI (type I chloramphenicol acetyltransferase), sequence (P62577 whole entry, looked up): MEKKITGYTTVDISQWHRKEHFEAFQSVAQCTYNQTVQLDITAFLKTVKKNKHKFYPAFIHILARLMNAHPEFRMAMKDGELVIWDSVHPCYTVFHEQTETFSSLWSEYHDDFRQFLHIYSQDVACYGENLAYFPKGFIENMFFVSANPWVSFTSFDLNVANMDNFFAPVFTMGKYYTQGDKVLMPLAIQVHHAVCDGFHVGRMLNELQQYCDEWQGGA

Molecules are shown by their SMILES.

With `O=C(N[C@H](CO)[C@H](O)c1ccc([N+](=O)[O-])cc1)C(Cl)Cl` [Chl, chloramphenicol], the “Cooperativity factor α” value was 0.5 and the “Cooperativity factor β” value stood at 0.2.

In the case of `CCSCCNC(=O)CCNC(=O)[C@H](O)C(C)(C)COP(=O)(O)OP(=O)(O)OC[C@H]1O[C@@H](n2cnc3c(N)ncnc32)[C@H](O)[C@@H]1OP(=O)(O)O` [S-Et-CoA, S-ethyl-CoA], the “Cooperativity factor α” value is reported as 0.8 and the “Cooperativity factor β” value is listed as 0.5.

Values taken from paper PMC12306972 (Analytical and bioanalytical chemistry, 2023).
